These results are taken from ChEMBL document CHEMBL1157985, “Antiplasmodial and cytotoxic activity of natural bisbenzylisoquinoline alkaloids” (J Nat Prod, 1999).

In assay [1] the test system is KB. In words: Cytotoxicity against human KB cells after 72 hrs by SRB assay. The settings on record: read-out: ED50 (the source's name). In kind it is functional. Put shortly:
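KB-3 cells grown in DMEM with 10% FBS at 37 °C and 5% CO₂ to 60–70% confluence, then used 1 day after a medium change. Samples were dissolved in DMSO and serially diluted in 10% aqueous DMSO. 5×10⁴ cells were exposed for 72 h at 37 °C, then TCA-fixed, stained with 0.4% SRB and read at 515 nm. Zero-day control was subtracted and values expressed relative to solvent control; ED50 by nonlinear regression.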
In general terms: The SRB assay estimates cell density from bound dye.

In assay [2] the test system is Plasmodium falciparum. In words: Antiplasmodial activity against chloroquine-sensitive Plasmodium falciparum D6 infected human erythrocytes as [3H]hypoxanthine uptake after 24 hrs. In kind it is functional, organism-based. Put shortly:
(§1)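 P. falciparum (D6, W2) cultured in type A+ human erythrocytes, RPMI-1640 with NaHCO3, HEPES and 10% heat-inactivated human plasma, 37 °C under 5% O2/5% CO2/90% N2. Infected red cells at 0.5-1.0% parasitemia, 1.0% hematocrit exposed to compound, duplicate seven-point series, 24 h; then 0.5 μCi [3H]hypoxanthine per well for 18 h more. Filter harvest, scintillation counting; IC50 by nonlinear regression versus zero-drug controls.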

The nature of assay [3]: Selectivity index, ratio of ED50 for human KB cells to IC50 for […] Plasmodium falciparum D6. In kind it is functional.
Assay [4] concerns Plasmodium falciparum. Kind of assay: Antiplasmodial activity against chloroquine-resistant Plasmodium falciparum W2 infected human erythrocytes as [3H]hypoxanthine uptake after 24 hrs. In kind it is functional, organism-based. An outline of the steps:
as §1

The nature of assay [5]: Selectivity index, ratio of ED50 for human KB cells to IC50 for chloroquine-resistant Plasmodium falciparum W2. In kind it is functional.

SMILES strings stand for the structures. Some results are limits rather than exact numbers.

As usually defined, the IC50 is the concentration needed to halve the response being measured. Read a high IC50 as a need for much substance. For the compound `COc1cc2c3c4c1Oc1cc5c(cc1O4)[C@H](Cc1ccc(O)c(c1)Oc1ccc(cc1)C[C@@H]3NCC2)N(C)CC5`, the EC50 in assay [1] is 3.8 µM. Besides, the IC50 stood at 0.048 µM in assay [2] and 0.281 µM in assay [4]. For the same compound, the figures for the “Selectivity Index” value in assay [3] and in assay [5] were 79 and 14, respectively.

Consider `CN1CCc2cc3c4cc2[C@@H]1Cc1ccc(O)c(c1)Oc1ccc(cc1)C[C@H]1c2c(cc(O)c(c2O4)O3)CCN1C`, for which, in assay [1], the EC50 is 4.9 µM. Also, the IC50 was 0.09 µM in assay [2] and 0.259 µM in assay [4]. The “Selectivity Index” value in assay [3] stood at 55; in assay [5] it was 19.

For `COc1ccc2cc1Oc1ccc(cc1)C[C@H]1c3cc(c(OC)cc3CCN1C)Oc1c(O)c(OC)cc3c1[C@@H](C2)NCC3`, the EC50 in assay [1] was determined as 10.4 µM. For the same compound, the results for the IC50 in assay [2] and in assay [4] were 0.115 µM and 0.21 µM, respectively. The “Selectivity Index” value in assay [3] is reported as 92; in assay [5] it was 50.

In the case of `COc1ccc2cc1Oc1ccc(cc1)C[C@H]1c3cc(c(OC)cc3CCN1C)Oc1c(OC)c(OC)cc3c1[C@@H](C2)N(C)CC3`, the EC50 in assay [1] is 10.6 µM. The results for the IC50 in assay [2] and in assay [4] were 0.26 µM and 0.088 µM, respectively. The entries for the “Selectivity Index” value in assay [3] and in assay [5] were 40 and 120, respectively.

Regarding `COc1ccc2cc1Oc1ccc(cc1)C[C@H]1c3cc(c(OC)cc3CCN1C)Oc1c(OC)c(OC)cc3c1[C@@H](C2)NCC3`, the IC50 in assay [2] was 0.106 µM. Moreover, the “Selectivity Index” value in assay [3] came out at 95.

`COc1cc2c(cc1O)[C@H](Cc1ccc(Oc3cc(C[C@@H]4c5cc(OC)c(OC)cc5CCN4C)ccc3OC)cc1)N(C)CC2`: in assay [1], the EC50 was greater than 32.1 µM. For the same compound, the IC50 in assay [2] turned out to be 0.213 µM; in assay [4] it was 0.227 µM. Besides, the entries for the “Selectivity Index” value in assay [3] and in assay [5] were greater than 150 and greater than 140, respectively.

On to `COc1ccc2cc1Oc1ccc(cc1)C[C@H]1c3c(cc(OC)c4c3Oc3cc5c(cc3O4)CCN=C5C2)CCN1C`, for which the EC50 in assay [1] was found to be 5 µM. Further, the IC50 in assay [2] came out at 0.554 µM; in assay [4], 0.464 µM. For the same compound, the “Selectivity Index” value in assay [3] and in assay [5] was 11 throughout.

In the case of `COc1ccc2cc1Oc1ccc(cc1)C[C@H]1c3c(cc(O)c(OC)c3Oc3cc4c(cc3OC)CCN(C)[C@@H]4C2)CCN1C`, the EC50 in assay [1] stood at 10.5 µM. In addition, the results for the IC50 in assay [2] and in assay [4] were 0.214 µM and 0.51 µM, respectively. Besides, the “Selectivity Index” value in assay [3] turned out to be 49; in assay [5] it was 21.

As to `COc1cc2c3cc1Oc1c(O)c(OC)cc4c1[C@H](Cc1ccc(O)c(c1)Oc1ccc(cc1)C[C@H]3N(C)CC2)N(C)CC4`, in assay [1], the EC50 amounted to 17.5 µM. The figures for the IC50 in assay [2] and in assay [4] were 0.134 µM and 0.609 µM, respectively. The results for the “Selectivity Index” value in assay [3] and in assay [5] were 130 and 29, respectively.

With `COc1cc2c3cc1Oc1c(O)c(OC)cc4c1[C@H](Cc1ccc(O)c(c1)Oc1ccc(cc1)C[C@@H]3N(C)CC2)N(C)CC4`, the EC50 in assay [1] was 3.7 µM. For the same compound, the IC50 in assay [2] was 0.232 µM; in assay [4], 0.623 µM. Further, the figures for the “Selectivity Index” value in assay [3] and in assay [5] were 16 and 6, respectively.

`COc1ccc2cc1Oc1ccc(cc1)C[C@H]1c3cc(c(OC)cc3CCN1C)Oc1c(O)c(OC)cc3c1[C@@H](C2)N(C)CC3`: the EC50 in assay [1] was determined as 10.7 µM. Besides, the IC50 in assay [2] came out at 0.199 µM; in assay [4], 0.378 µM. For the same compound, the entries for the “Selectivity Index” value in assay [3] and in assay [5] were 54 and 28, respectively.

Regarding `COc1ccc2cc1Oc1ccc(cc1)C[C@@H]1c3c(cc(OC)c(O)c3Oc3cc4c(cc3OC)CCN[C@@H]4C2)CCN1C`, the EC50 in assay [1] came to 9.8 µM. The IC50 in assay [2] was determined as 0.106 µM; in assay [4] it was 0.375 µM. Also, the “Selectivity Index” value in assay [3] is recorded as 92; in assay [5], 26.

Turning to `COc1ccc2cc1Oc1ccc(cc1)C[C@@H]1c3c(cc(OC)c(O)c3Oc3cc4c(cc3OC)CCN(C)[C@@H]4C2)CCN1C`, the EC50 in assay [1] amounted to 4.11 µM. In addition, the IC50 came to 0.064 µM in assay [2] and 0.192 µM in assay [4]. In addition, the “Selectivity Index” value is on record as 64 in assay [3] and 21 in assay [5].

With `COc1ccc(C[C@H]2c3cc(Oc4cc(OC)c(OC)cc4C[C@H]4c5cc(O)c(OC)cc5CCN4C)c(OC)cc3CCN2C)cc1O`, the EC50 in assay [1] is greater than 29.9 µM. In addition, the IC50 in assay [2] came out at 0.061 µM; in assay [4] it was 0.164 µM. For the same compound, the “Selectivity Index” value is on record as greater than 490 in assay [3] and greater than 180 in assay [5].

With `COc1cc2c3cc1Oc1c(O)c(OC)cc4c1[C@@H](Cc1ccc(cc1)Oc1cc(ccc1O)C[C@H]3N(C)CC2)N(C)CC4`, the EC50 in assay [1] is 8.6 µM. The IC50 in assay [2] was found to be 0.029 µM; in assay [4] it was 0.105 µM. The “Selectivity Index” value in assay [3] amounted to 300; in assay [5], 82.

Consider `COc1ccc2cc1Oc1ccc(cc1)C[C@H]1c3c(cc(O)c4c3Oc3cc5c(cc3O4)CCN(C)[C@H]5C2)CCN1C`, for which the EC50 in assay [1] was determined as 6 µM. In addition, the half-inhibitory concentration (IC50) in assay [2] is 0.03 µM. The “Selectivity Index” value came out at 200 in assay [3] and 54 in assay [5].

For the compound `COc1ccc2cc1Oc1ccc(cc1)C[C@H]1c3c(cc4c(c3Oc3cc5c(cc3OC)CCN[C@@H]5C2)OCO4)CCN1C`, in assay [1], the EC50 stood at 6.6 µM. Moreover, the IC50 was 0.079 µM in assay [2] and 0.219 µM in assay [4]. For the same compound, the “Selectivity Index” value came out at 84 in assay [3] and 30 in assay [5].

On to `COc1ccc2cc1Oc1ccc(cc1)C[C@H]1c3c(cc(OC)c(OC)c3Oc3cc4c(cc3OC)CCN[C@@H]4C2)CCN1C`, for which the EC50 in assay [1] was 9.9 µM. The IC50 in assay [2] was determined as 0.075 µM; in assay [4], 0.154 µM. In addition, the “Selectivity Index” value was found to be 130 in assay [3] and 64 in assay [5].

In the case of `COc1ccc2cc1Oc1ccc(cc1)C[C@H]1c3c(cc(OC)c(O)c3Oc3cc4c(cc3OC)CCN(C)[C@H]4C2)CCN1C`, the EC50 in assay [1] was 3.62 µM. The IC50 in assay [2] stood at 0.048 µM; in assay [4] it was 0.067 µM. For the same compound, the “Selectivity Index” value in assay [3] stood at 76; in assay [5], 54.

For `COc1ccc2cc1Oc1ccc(cc1)C[C@@H]1NCCc3cc(OC)c(cc31)Oc1c(O)c(OC)cc3c1[C@@H](C2)N(C)CC3`, in assay [1], the EC50 was determined as 2.7 µM. The IC50 was determined as 0.118 µM in assay [2] and 0.218 µM in assay [4]. In addition, the “Selectivity Index” value in assay [3] is given as 23; in assay [5], 12.

As to `COc1cc2c3cc1Oc1c(O)c(OC)cc4c1[C@H](Cc1ccc(cc1)Oc1cc(ccc1O)C[C@H]3N(C)CC2)N(C)CC4`, the EC50 in assay [1] stood at 14.8 µM. The IC50 in assay [2] turned out to be 0.446 µM; in assay [4] it was 1.4 µM. The “Selectivity Index” value in assay [3] is given as 33; in assay [5], 11.

Regarding `COc1ccc2cc1Oc1cc3c(cc1OC)CCN(C(C)=O)[C@H]3Cc1ccc(cc1)Oc1c3c(cc4c1[C@@H](C2)N(C)CC4)OCO3`, the EC50 in assay [1] amounted to 13.6 µM. The IC50 in assay [2] was 1.91 µM; in assay [4], 1.05 µM. Also, the “Selectivity Index” value in assay [5] is 13.

In the case of `COc1ccc2cc1Oc1ccc(cc1)C[C@@H]1c3cc(c(OC)cc3CCN1C)Oc1c(O)c(OC)cc3c1[C@@H](C2)N(C)CC3`, the EC50 in assay [1] is 16.1 µM. For the same compound, the IC50 in assay [2] worked out at 0.086 µM; in assay [4] it was 0.263 µM. Further, the “Selectivity Index” value in assay [3] is 186; in assay [5], 61.

In the case of `COc1cc2c3cc1Oc1c(OC)c(OC)cc4c1[C@H](Cc1ccc(cc1)Oc1cc(ccc1O)C[C@@H]3N(C)CC2)N(C)CC4`, the EC50 in assay [1] amounted to 15 µM. Moreover, the values for the IC50 in assay [2] and in assay [4] were 0.042 µM and 0.067 µM, respectively. The “Selectivity Index” value is recorded as 350 in assay [3] and 220 in assay [5].

Take `COc1cc2c3cc1Oc1c(OC)c(OC)cc4c1[C@@H](Cc1ccc(O)c(c1)Oc1ccc(cc1)C[C@@H]3N(C)CC2)NCC4`: the EC50 in assay [1] was determined as 7.1 µM. Besides, the figures for the IC50 in assay [2] and in assay [4] were 0.047 µM and 0.193 µM, respectively. For the same compound, the results for the “Selectivity Index” value in assay [3] and in assay [5] were 149 and 36, respectively.

Regarding `COc1ccc2cc1Oc1ccc(cc1)C[C@H]1c3cc(c(OC)cc3CC[N+]1(C)[O-])Oc1c(OC)c(OC)cc3c1[C@H](C2)N(C)CC3` (some centres undefined), the EC50 in assay [1] is greater than 31.3 µM. In addition, the half-inhibitory concentration (IC50) amounted to 1.98 µM in assay [2] and 0.948 µM in assay [4]. Besides, the “Selectivity Index” value in assay [3] was greater than 16; in assay [5], greater than 34.

`CCN(CC)CCCC(C)Nc1ccnc2cc(Cl)ccc12` (centres undefined) [CHLOROQUINE]: the EC50 in assay [1] was found to be 33.7 µM.

Consider `COc1cc2c3c4c1Oc1cc5c(cc1O4)[C@H](Cc1ccc(O)c(c1)Oc1ccc(cc1)C[C@@H]3N(C)CC2)N(C)CC5` [COCSULINE], for which the EC50 in assay [1] is 10 µM. For the same compound, the IC50 in assay [2] came out at 0.087 µM; in assay [4], 0.502 µM. Further, the “Selectivity Index” value in assay [3] was 110.

`OC(c1cc(C(F)(F)F)nc2c(C(F)(F)F)cccc12)C1CCCCN1` (centres undefined) [MEFLOQUINE]: the EC50 in assay [1] was found to be 8.43 µM. Besides, the “Selectivity Index” value came to 465 in assay [3] and 1080 in assay [5]. For the same compound, 0.00778 µM corresponded to half-maximal inhibition in assay [4] (IC50).
